# In ChEMBL document CHEMBL4138201, “Synthesis and biological evaluation of sulfur-containing shikonin oxime derivatives as potential antineoplastic agents” (Eur J Med Chem, 2018):
# Calls of active or inactive are those of the source. No cut-off for these calls is given here.
# Key:
# [1] = system: HCT-15; experiment: Cytotoxicity against human HCT15 cells after 48 hrs by MTT assay; type: functional, cell-based; conditions: HCT-15, 48 h
# Procedure, shortened: (§1)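 MTT colorimetric assay. Shikonin and 5-fluorouracil served as reference agents. IC₅₀ obtained by linear regression of each compound's concentration–response curve.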
# [2] = system: MGC-803; experiment: Cytotoxicity against human MGC803 cells after 48 hrs by MTT assay; type: functional, cell-based; conditions: MGC-803, 48 h; procedure, shortened: as §1
# [3] = system: Bel-7402; experiment: Cytotoxicity against human Bel7402 cells after 48 hrs by MTT assay; type: functional, cell-based; conditions: Bel-7402, 48 h; procedure, shortened: as §1
# [4] = system: MCF7; experiment: Cytotoxicity against human MCF7 cells after 48 hrs by MTT assay; type: functional, cell-based; conditions: MCF7, 48 h; procedure, shortened: as §1
# [5] = Cytotoxicity against human HSF cells after 48 hrs by MTT assay; type: cell-based; procedure, shortened: as §1
# [6] = Induction of NO release in phosphate buffer at pH 7.4 at 0.1 mM measured after 1 hr in presence of N-acetylcysteine by Griess assay; type: functional
# Procedure, shortened: (§2)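 Percentage of NO released in vitro measured by Griess assay against a standard curve. Incubation in 0.5 mM N-acetylcysteine, read hourly from 1 to 6 h.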
# [7] = Induction of NO release in phosphate buffer at pH 7.4 at 0.1 mM measured after 2 hrs in presence of N-acetylcysteine by Griess assay; type: functional; procedure, shortened: as §2
# [8] = Induction of NO release in phosphate buffer at pH 7.4 at 0.1 mM measured after 3 hrs in presence of N-acetylcysteine by Griess assay; type: functional; procedure, shortened: as §2
# [9] = Induction of NO release in phosphate buffer at pH 7.4 at 0.1 mM measured after 4 hrs in presence of N-acetylcysteine by Griess assay; type: functional; procedure, shortened: as §2
# [10] = Induction of NO release in phosphate buffer at pH 7.4 at 0.1 mM measured after 5 hrs in presence of N-acetylcysteine by Griess assay; type: functional; procedure, shortened: as §2
# [11] = Induction of NO release in phosphate buffer at pH 7.4 at 0.1 mM measured after 6 hrs in presence of N-acetylcysteine by Griess assay; type: functional; procedure, shortened: as §2
# [12] = system: HCT-15; experiment: Cell cycle arrest in human HCT15 cells assessed assessed as accumulation at G1 phase at 0.5 uM after 24 hrs by propidium iodide staining-based flow cytometric method (reference value: 36.7%); type: functional
# Procedure, shortened: (§3)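 HCT-15 cells seeded in 6-well plates, exposed to 0, 0.5 or 1.0 µM for 24 h, then harvested and stained with propidium iodide. DNA content read by flow cytometry and G1, S and G2/M fractions calculated. Comparison with untreated control by Student's t-test.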
# [13] = system: HCT-15; experiment: Cell cycle arrest in human HCT15 cells assessed assessed as accumulation at G1 phase at 1.0 uM after 24 hrs by propidium iodide staining-based flow cytometric method (reference value: 36.7%); type: functional; procedure, shortened: as §3
# [14] = system: HCT-15; experiment: Cell cycle arrest in human HCT15 cells assessed assessed as accumulation at S phase at 0.5 to 1.0 uM after 24 hrs by propidium iodide staining-based flow cytometric method; type: functional; conditions: in the assay text read “accumulation at G1 phase” for “accumulation at S phase”; procedure, shortened: as §3
# [15] = system: HCT-15; experiment: Cell cycle arrest in human HCT15 cells assessed assessed as accumulation at G2/M phase at 0.5 to 1.0 uM after 24 hrs by propidium iodide staining-based flow cytometric method; type: functional; conditions: in the assay text read “accumulation at G1 phase” for “accumulation at G2/M phase”; procedure, shortened: as §3
# [16] = system: HCT-15; experiment: Induction of apoptosis in human HCT15 cells assessed as nuclear fragmentation up to 1.0 uM after 24 hrs by Hoechst 33342 staining-based fluorescence microscopic method; type: functional, cell-based
# Procedure, shortened: (§4)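 HCT-15 cells incubated 24 h at 0, 0.5 or 1.0 µM, then stained with Hoechst 33342. Nuclei examined by fluorescence for fragmentation, chromatin condensation and staining intensity.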
# [17] = system: HCT-15; experiment: Induction of apoptosis in human HCT15 cells assessed as chromatin condensation up to 1.0 uM after 24 hrs by Hoechst 33342 staining-based fluorescence microscopic method; type: functional, cell-based; procedure, shortened: as §4
# [18] = system: HCT-15; experiment: Induction of apoptosis in human HCT15 cells assessed as necrotic cells at 0.5 uM after 24 hrs by Annexin-V-FITC/propidium iodide staining based flow cytometry (reference value: 0.005%); type: functional
# [19] = system: HCT-15; experiment: Induction of apoptosis in human HCT15 cells assessed as late apoptotic cells at 0.5 uM after 24 hrs by Annexin-V-FITC/propidium iodide staining based flow cytometry (reference value: 6.59%); type: functional
# [20] = system: HCT-15; experiment: Induction of apoptosis in human HCT15 cells assessed as early apoptotic cells at 0.5 uM after 24 hrs by Annexin-V-FITC/propidium iodide staining based flow cytometry (reference value: 2.97%); type: functional
# [21] = system: HCT-15; experiment: Induction of apoptosis in human HCT15 cells assessed as viable cells at 0.5 uM after 24 hrs by Annexin-V-FITC/propidium iodide staining based flow cytometry (reference value: 90.4%); type: functional; conditions: HCT-15, 24 h, read-out: Activity
# [22] = system: HCT-15; experiment: Induction of apoptosis in human HCT15 cells assessed as necrotic cells at 1 uM after 24 hrs by Annexin-V-FITC/propidium iodide staining based flow cytometry (reference value: 0.005%); type: functional
# [23] = system: HCT-15; experiment: Induction of apoptosis in human HCT15 cells assessed as late apoptotic cells at 1 uM after 24 hrs by Annexin-V-FITC/propidium iodide staining based flow cytometry (reference value: 6.59%); type: functional
# [24] = system: HCT-15; experiment: Induction of apoptosis in human HCT15 cells assessed as early apoptotic cells at 1 uM after 24 hrs by Annexin-V-FITC/propidium iodide staining based flow cytometry (reference value: 2.97%); type: functional
# [25] = system: HCT-15; experiment: Induction of apoptosis in human HCT15 cells assessed as viable cells at 1 uM after 24 hrs by Annexin-V-FITC/propidium iodide staining based flow cytometry (reference value: 90.4%); type: functional; conditions: HCT-15, 24 h, read-out: Activity
# [26] = system: HCT-15; experiment: Induction of apoptosis in human HCT15 cells assessed as necrotic cells at 2 uM after 24 hrs by Annexin-V-FITC/propidium iodide staining based flow cytometry (reference value: 0.005%); type: functional
# [27] = system: HCT-15; experiment: Induction of apoptosis in human HCT15 cells assessed as late apoptotic cells at 2 uM after 24 hrs by Annexin-V-FITC/propidium iodide staining based flow cytometry (reference value: 6.59%); type: functional
# [28] = system: HCT-15; experiment: Induction of apoptosis in human HCT15 cells assessed as early apoptotic cells at 2 uM after 24 hrs by Annexin-V-FITC/propidium iodide staining based flow cytometry (reference value: 2.97%); type: functional
# [29] = system: HCT-15; experiment: Induction of apoptosis in human HCT15 cells assessed as viable cells at 2 uM after 24 hrs by Annexin-V-FITC/propidium iodide staining based flow cytometry (reference value: 90.4%); type: functional; conditions: HCT-15, 24 h, read-out: Activity
# [30] = system: HCT-15; experiment: Induction of apoptosis in human HCT15 cells after 24 hrs by Annexin-V-FITC/propidium iodide staining based flow cytometry; type: functional, cell-based
# [31] = system: HCT-15; experiment: Induction of apoptosis in human HCT15 cells assessed as increase in Bax protein expression up to 2 uM after 24 hrs by Western blot analysis; type: functional, cell-based
# Procedure, shortened: (§5)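 Protein extracted from HCT-15 cells after 24 h at 0, 0.5, 1.0 or 2.0 µM. Bcl-2, Bax and cleaved caspase-3 and -9 immunoblotted, band ratios quantified by densitometry. Student's t-test used.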
# [32] = system: HCT-15; experiment: Induction of apoptosis in human HCT15 cells assessed as downregulation of Bcl2 expression at 2 uM after 24 hrs by Western blot analysis; type: functional, cell-based; procedure, shortened: as §5
# [33] = system: HCT-15; experiment: Induction of apoptosis in human HCT15 cells assessed as increase in cleaved caspase-3 levels after 24 hrs by Western blot analysis; type: functional, cell-based; procedure, shortened: as §5
# [34] = system: HCT-15; experiment: Induction of apoptosis in human HCT15 cells assessed as increase in cleaved caspase-9 levels after 24 hrs by Western blot analysis; type: functional, cell-based; procedure, shortened: as §5
smiles,measurement,setting,value
COc1cc(C(=O)SC(CC=C(C)C)c2cc(OC)c3c(c2OC)/C(=N/O)C=C/C3=N\O)cc(OC)c1OC (centres undefined),IC50,[1],270 nM
same,IC50,[2],860 nM
same,IC50,[3],450 nM
same,IC50,[4],9230 nM
same,IC50,[5],> 50000 nM
same,Activity,[6],0.049%
same,Activity,[7],0.063%
same,Activity,[8],0.076%
same,Activity,[9],0.091%
same,Activity,[10],0.084%
same,Activity,[11],0.079%
same,Activity,[12],44.1%
same,Activity,[13],49.9%
same,Activity,[14],Active
same,Activity,[15],Active
same,Activity,[16],Active
same,Activity,[17],Active
same,Activity,[18],0.018%
same,Activity,[19],9.43%
same,Activity,[20],4.56%
same,viability at 0.5 µM,[21],86%
same,Activity,[22],0.021%
same,Activity,[23],23.7%
same,Activity,[24],18.3%
same,viability at 1 µM,[25],58%
same,Activity,[26],0.088%
same,Activity,[27],57.3%
same,Activity,[28],20.1%
same,viability at 2 µM,[29],22.4%
same,Activity,[30],Dose-dependent effect
same,Activity,[31],Active
same,Activity,[32],Active
same,Activity,[33],Dose-dependent effect
same,Activity,[34],Dose-dependent effect
